Screening results: PubChem, several laboratories
PostGolgi yeast = phenotypic screen on post-Golgi transport, primary screen | post-Golgi transport phenotypic cell assay | inhibition, % at 10 µM | hit rate 0.9% among 98,000;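 note: yeast cells grown in 1536-well plates; yeast grown about 18 h at 30C before absorbance read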
tolC growth inh = growth inhibitors of E. coli tolC mutant, primary screen, strain BW25113 ΔtolC::kan, 384-well. OD615. growth inhibition, % at 10 µM (by protocol). hit rate 2.2% among 65,000. AID 573, 2007;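 active = growth inhibition at or above a cutoff equal to the mean over every tested compound plus 3 SD, cut at about 60% in these data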;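 note: growth measured after 20 h incubation at 37 °C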
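signal = optical density read at 615 nm | test system = E. coli ΔtolC::kan strain BW25113 | timing = 20 h compound exposure of bacteria at 37 °C | buffer or medium = LB medium plus 50 µg/mL kanamycin | compound dosing = 10 µM final, single dose | evaluation = % inhibition of E. coli growth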
PostGolgi ctrl = growth inhibition of yeast control strain, primary screen, counter-screen for post-Golgi transport modulator project; efflux-deficient yeast background strain, growth absorbance A615, 16 h; inhibition, % at 10 µM; hit rate 5% among 98,000; AID 738, 2007
Ecoli WT expand = growth inhibitors of wild-type E. coli, primary screen, strain BW25113, expanded library, OD600; OD600 absorbance; growth inhibition, % at 100 µM; hit rate 0.15% among 98,000;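 active = growth inhibition above about 50% at one test dose, limit read from the data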;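 note: growth measured after 20 h incubation at 37 °C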
Cav32 inh = Cav3.2 calcium influx blockers – cell-based, Fluo-4 calcium fluorescence, FDSS, MLSMR library, primary screen; Voltage-dependent T-type calcium channel subunit alpha-1H (Homo sapiens), O95180; Cav3.2-expressing cells; hits give low values; B-score at 10 µM; hit rate 4% among 100,000;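 active = single-dose well whose peak fluorescence ratio is a statistical outlier from its plate by either plate-standardised score or position-corrected B-score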
Target sequence (O95180 whole entry, looked up): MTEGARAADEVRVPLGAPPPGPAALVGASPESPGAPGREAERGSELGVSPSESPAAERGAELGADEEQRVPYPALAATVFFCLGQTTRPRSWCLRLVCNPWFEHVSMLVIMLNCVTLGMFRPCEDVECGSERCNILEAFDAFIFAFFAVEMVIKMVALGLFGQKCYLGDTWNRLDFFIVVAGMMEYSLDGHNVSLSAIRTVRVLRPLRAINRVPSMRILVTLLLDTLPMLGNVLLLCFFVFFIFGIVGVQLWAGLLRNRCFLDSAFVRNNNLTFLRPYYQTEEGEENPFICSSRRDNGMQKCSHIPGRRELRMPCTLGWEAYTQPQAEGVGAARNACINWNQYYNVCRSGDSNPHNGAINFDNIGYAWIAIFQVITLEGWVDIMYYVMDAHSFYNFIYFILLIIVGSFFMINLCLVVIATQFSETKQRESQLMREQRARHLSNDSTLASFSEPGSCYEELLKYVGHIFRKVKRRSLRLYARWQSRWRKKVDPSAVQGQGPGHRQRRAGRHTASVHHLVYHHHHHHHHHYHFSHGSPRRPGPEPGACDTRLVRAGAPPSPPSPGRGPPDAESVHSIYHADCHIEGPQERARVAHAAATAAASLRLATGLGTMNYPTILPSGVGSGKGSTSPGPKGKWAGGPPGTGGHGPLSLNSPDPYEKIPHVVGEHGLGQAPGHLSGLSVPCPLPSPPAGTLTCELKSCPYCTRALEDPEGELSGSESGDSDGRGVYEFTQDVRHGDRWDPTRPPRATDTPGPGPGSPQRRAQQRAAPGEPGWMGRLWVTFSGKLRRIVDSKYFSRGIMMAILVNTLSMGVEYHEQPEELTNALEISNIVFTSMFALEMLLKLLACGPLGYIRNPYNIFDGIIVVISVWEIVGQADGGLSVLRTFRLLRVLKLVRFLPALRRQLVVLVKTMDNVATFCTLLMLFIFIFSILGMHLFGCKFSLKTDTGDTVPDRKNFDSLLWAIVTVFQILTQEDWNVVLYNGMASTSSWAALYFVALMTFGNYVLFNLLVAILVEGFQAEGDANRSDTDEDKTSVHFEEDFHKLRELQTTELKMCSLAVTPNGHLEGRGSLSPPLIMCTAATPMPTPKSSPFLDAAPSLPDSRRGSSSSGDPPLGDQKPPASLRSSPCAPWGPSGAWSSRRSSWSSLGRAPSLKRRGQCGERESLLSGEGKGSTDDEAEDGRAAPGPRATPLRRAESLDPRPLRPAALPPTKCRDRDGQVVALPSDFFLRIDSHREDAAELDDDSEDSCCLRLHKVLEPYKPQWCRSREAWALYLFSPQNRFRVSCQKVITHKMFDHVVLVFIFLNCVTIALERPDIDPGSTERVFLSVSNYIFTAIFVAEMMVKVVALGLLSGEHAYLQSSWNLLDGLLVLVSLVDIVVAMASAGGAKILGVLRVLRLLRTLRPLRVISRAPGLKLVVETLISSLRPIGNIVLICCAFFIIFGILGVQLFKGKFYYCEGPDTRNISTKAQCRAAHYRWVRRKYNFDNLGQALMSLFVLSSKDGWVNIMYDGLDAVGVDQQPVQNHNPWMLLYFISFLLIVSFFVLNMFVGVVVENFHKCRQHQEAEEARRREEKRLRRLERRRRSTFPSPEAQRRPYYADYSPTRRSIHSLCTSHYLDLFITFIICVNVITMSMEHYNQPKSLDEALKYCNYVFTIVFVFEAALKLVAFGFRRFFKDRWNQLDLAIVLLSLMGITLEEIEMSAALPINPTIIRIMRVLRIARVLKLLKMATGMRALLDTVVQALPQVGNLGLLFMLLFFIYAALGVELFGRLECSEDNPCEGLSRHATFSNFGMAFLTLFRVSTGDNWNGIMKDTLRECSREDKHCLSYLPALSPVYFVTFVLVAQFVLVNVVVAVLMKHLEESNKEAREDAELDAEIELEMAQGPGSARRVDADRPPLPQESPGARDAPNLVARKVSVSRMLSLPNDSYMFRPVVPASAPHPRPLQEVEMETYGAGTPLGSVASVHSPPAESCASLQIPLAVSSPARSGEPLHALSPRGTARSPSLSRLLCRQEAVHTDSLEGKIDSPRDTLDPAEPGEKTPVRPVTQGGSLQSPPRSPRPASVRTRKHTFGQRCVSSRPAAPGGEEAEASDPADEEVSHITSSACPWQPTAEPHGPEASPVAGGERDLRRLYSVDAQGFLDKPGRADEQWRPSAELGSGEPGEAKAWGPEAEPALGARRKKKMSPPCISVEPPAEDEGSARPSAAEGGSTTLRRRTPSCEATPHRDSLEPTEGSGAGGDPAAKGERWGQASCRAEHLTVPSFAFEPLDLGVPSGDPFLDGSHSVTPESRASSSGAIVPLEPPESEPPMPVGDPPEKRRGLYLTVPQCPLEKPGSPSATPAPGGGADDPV
* marks the source's active call; other numbers are inactive results; · = no result shown. Compounds with a hit are over-represented: about 8.4% of the library has one in this group of screens. Cut-off read from the data, not from the text of the source, unless noted: active = inhibition above about 30%; inactive = the rest.

SMILES	PostGolgi yeast	tolC growth inh	PostGolgi ctrl	Ecoli WT expand	Cav32 inh
O=C(Nc1cccn(Cc2c(Cl)cccc2Cl)c1=O)c1c(Cl)cccc1Cl	5.6	·	92.9*	-13.0	-6.49*
CN(C)S(=O)(=O)c1ccc(C(=O)OCn2nnc3ccccc3c2=O)cc1	58.0*	·	28.4	3.0	0.14
Cc1ccc(C(=O)Nc2ccc(S(=O)(=O)N3CCN(C)CC3)cc2)o1	-1.9	-7.3	3.6	2.0	0.506
CCOC(=O)COc1ccc(S(=O)(=O)Nc2ccc(C)cc2)cc1	5.3	·	14.2	3.0	-0.945
CCOC(=O)C1=C(N)OC2=C(C(=O)CC(C)(C)C2)C1c1ccoc1 (stereo not drawn)	-3.4	0.7	-0.4	3.0	-0.851
CC(CO)Nc1nc(SCc2ccccc2)nc2sc3c(c12)CCC3 (stereo not drawn)	1.1	·	49.7*	-15.0	-1.63
CC12CC3CC(C)(C1)CC(C(=O)NC(=S)N1CCOCC1)(C3)C2	-0.5	·	1.1	11.0	-1.47
Cc1cccc(NC(=S)N2CCC(N(C)CC3CCCO3)CC2)c1C (stereo not drawn)	-16.2	·	32.2*	1.0	1.21
O=C(NCCCN1CCN(c2cccc(Cl)c2)CC1)C1(S(=O)(=O)c2ccc(Cl)cc2)CC1	3.9	·	27.7	0.0	-6.92*
Cc1cc(C(=O)Cn2nnc(-c3ccc(Cl)cc3)n2)c(C)n1CC1CCCO1 (stereo not drawn)	22.2	28.1	32.8*	-1.0	-5.21*
COC(=O)c1cc(NC2c3ccccc3C(=O)N2CCN2CCOCC2)cc(C(=O)OC)c1 (stereo not drawn)	-4.8	1.8	7.8	6.0	-0.0667
O=C(N/N=C\c1cn(-c2ccccc2)nc1-c1ccccc1)c1ccc2c(c1)OCO2	-5.5	·	33.5*	-7.0	-2.84
CCc1nnc(NC(=O)CSc2nnc(CNc3cccc(C)c3)n2-c2ccccc2)s1	4.1	11.8	-3.8	-4.0	-1.34
Cc1ccc(Br)cc1S(=O)(=O)N1CCN(c2ccccc2)CC1	-4.4	31.8	29.8	-8.0	-1.14
COC(=O)CSc1nnc(CNc2ccc(Cl)cc2)n1Cc1ccccc1	64.8*	7.2	46.0*	6.0	0.077
O=C(NCc1ccccc1)c1ccc(OC2CSC2)cc1	-4.8	0.9	32.1*	-2.0	-0.0217
CCCn1c(NC(=O)c2ccc(C)cc2)nc2ccccc21	-7.8	0.5	0.0	-7.0	-0.0128
CCOc1ccc(S(=O)(=O)NCCC(=O)OCN2C(=O)c3ccccc3C2=O)cc1	3.2	-6.9	3.8	-11.0	0.00535
Cn1nc(-c2ccc(N3CCOCC3)c(NC(=O)COc3ccccc3)c2)c2ccccc2c1=O	·	64.7*	·	·	·
Cc1nn(C/C(C#N)=N\O)c(C)[n+]1N	-2.6	-16.6	26.6	-12.0	-0.208
CCOC(=O)c1c(C)[nH]c(C(=O)CN2C(=O)NC(CC)(c3ccccc3)C2=O)c1C (stereo not drawn)	-8.5	34.9	-2.6	0.0	-5.72*
CS(=O)(=O)N(CC(=O)NCCSCc1c(F)cccc1Cl)c1ccc2c(c1)OCO2	6.6	2.3	2.7	8.0	-6.51*
COc1ccc(S(=O)(=O)Nc2ccc(C(F)(F)F)cc2)cc1OC	2.5	31.1	10.9	0.0	-4.77*
O=C(CSCCO)Nc1ccc(C2CCCCC2)cc1	1.7	11.9	22.0	7.0	-0.641
O=C1COc2cccnc2N1	-0.8	-14.7	38.2*	-8.0	1.26
SMILES	PostGolgi yeast	tolC growth inh	PostGolgi ctrl	Ecoli WT expand	Cav32 inh
OC(CN1c2ccccc2Sc2ccccc21)Cn1nnc2ccccc21 (stereo not drawn)	9.8	39.4	47.0*	-9.0	-0.539
Cc1nn(Cc2ccccc2Cl)c(C)c1NC(=O)NC12CC3CC(CC(C3)C1)C2	-4.9	·	34.7*	-9.0	-7.56*
O=C(C1CCC1)N1CCc2cc(S(=O)(=O)N3CCCCC3)ccc21	-9.2	-4.6	8.0	1.0	-0.121
CCOC(=O)N1CCN(CC(=O)N2c3ccccc3CC2C)CC1 (stereo not drawn)	-0.9	-22.4	4.2	0.0	·
COc1cc(NC(=O)C2CCCC2)c(OC)cc1Cl	18.8	1.2	6.4	2.0	-0.508
O=C(Cn1cnc2c(nnn2Cc2ccccc2)c1=O)N1CCN(c2ccccc2)CC1	6.0	2.7	9.0	0.0	1.38
COc1c(N2CCN(C(=S)Nc3ccccc3)C(C)C2)c(F)cc2c(=O)c(C(=O)O)cn(C3CC3)c12 (stereo not drawn)	-3.8	·	8.8	99.0*	·
